Data: ChEMBL document CHEMBL1144169, “Synthesis and cytotoxic activity of heterocyclic ring-substituted betulinic acid derivatives” (Bioorg Med Chem Lett, 2008)
Values after ≈ are worked out from the molar mass of the structure shown.

Assays:
PA-1 = experiment: Cytotoxicity against human PA-1 cells after 72 hrs by MTT assay; assay type: functional, cell-based; conditions: PA-1, 72 h
Summary of the method: (§1)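 Cells harvested from 70–80% confluent cultures by trypsin/EDTA and seeded at 5000 cells/well in DMEM for 24 h. Compounds were dissolved in DMSO and diluted in medium to 0.5–20, with final DMSO below 1%. After 72 h at CO2, MTT was added for 3 h at 37 °C. Medium was replaced with DMSO and OD read at 540 nm. IC50 ± SD, three independent experiments.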

DU-145 = experiment: Cytotoxicity against human DU145 cells after 72 hrs by MTT assay; assay type: functional, cell-based; conditions: DU-145, 72 h; summary of the method: as §1
SW-620 = experiment: Cytotoxicity against human SW620 cells after 72 hrs by MTT assay; assay type: functional, cell-based; conditions: SW-620, 72 h; summary of the method: as §1
HBL-100 = experiment: Cytotoxicity against human HBL100 cells after 72 hrs by MTT assay; assay type: functional, cell-based; conditions: HBL-100, 72 h; summary of the method: as §1
MIA PaCa-2 [1] = experiment: Cytotoxicity against human MIA PaCa2 cells after 72 hrs by MTT assay; assay type: functional, cell-based; conditions: MIA PaCa-2, 72 h; summary of the method: as §1
A549 = experiment: Cytotoxicity against human A549 cells after 72 hrs by MTT assay; assay type: functional, cell-based; conditions: A549, 72 h; summary of the method: as §1
K562 = experiment: Cytotoxicity against human K-562 cells after 72 hrs by MTT assay; assay type: functional, cell-based; conditions: K562, 72 h
NIH3T3 [2] = experiment: Cytotoxicity against mouse NIH3T3 cells after 72 hrs by MTT assay; assay type: cell-based; conditions: NIH3T3, 72 h; summary of the method: as §1
NIH3T3 [3] = experiment: Selectivity index, ratio of IC50 for mouse NIH3T3 cells to IC50 for human SW620 cells; assay type: functional
MIA PaCa-2 [4] = experiment: Selectivity index, ratio of IC50 for mouse NIH3T3 cells to IC50 for human MIA PaCa2 cells; assay type: functional

Compound	IC50 (PA-1) [µg/mL]	IC50 (DU-145) [µg/mL]	IC50 (SW-620) [µg/mL]	IC50 (HBL-100) [µg/mL]	IC50 (MIA PaCa-2 [1]) [µg/mL]	IC50 (A549) [µg/mL]	IC50 (K562) [µg/mL]	IC50 (NIH3T3 [2]) [µg/mL]	Ratio IC50 (NIH3T3 [3])	Ratio IC50 (MIA PaCa-2 [4])
CC(C)[C@@H]1CC[C@]2(C(=O)O)CC[C@]3(C)[C@H](CC[C@@H]4[C@@]5(C)Cc6c([nH]c7ccc(Cl)cc67)C(C)(C)[C@@H]5CC[C@]43C)[C@@H]12	6.6 (≈ 11.7 µM)	6.5 (≈ 11.5 µM)	5.9 (≈ 10.5 µM)	> 20	15.2 (≈ 26.9 µM)	8.8 (≈ 15.6 µM)	> 20	19 (≈ 33.7 µM)		
C=C(C)[C@@H]1CC[C@]2(C(=O)NCC(=O)O)CC[C@]3(C)[C@H](CC[C@@H]4[C@@]5(C)Cc6c([nH]c7ccccc67)C(C)(C)[C@@H]5CC[C@]43C)[C@@H]12	3 (≈ 5.13 µM)	7 (≈ 12 µM)	8.7 (≈ 14.9 µM)	> 20	0.67 (≈ 1.15 µM)	3.53 (≈ 6.04 µM)	11.9 (≈ 20.4 µM)	0.68 (≈ 1.16 µM)		
C=C(C)[C@@H]1CC[C@]2(C(=O)O)CC[C@]3(C)[C@H](CC[C@@H]4[C@@]5(C)Cc6c([nH]c7c(Cl)cccc67)C(C)(C)[C@@H]5CC[C@]43C)[C@@H]12	6.39 (≈ 11.4 µM)	11.7 (≈ 20.7 µM)	2 (≈ 3.56 µM)	11.8 (≈ 21 µM)	11.6 (≈ 20.6 µM)	8.7 (≈ 15.5 µM)	9.26 (≈ 16.5 µM)	11.8 (≈ 21 µM)	6	
CC(C)[C@@H]1CC[C@]2(C(=O)O)CC[C@]3(C)[C@H](CC[C@@H]4[C@@]5(C)Cc6c(oc7ccccc67)C(C)(C)[C@@H]5CC[C@]43C)[C@@H]12	> 20	> 20	> 20	> 20	8.8 (≈ 16.6 µM)	7.1 (≈ 13.4 µM)	15.3 (≈ 28.8 µM)	20 (≈ 37.7 µM)		
C=C(C)[C@@H]1CC[C@]2(C(=O)O)CC[C@]3(C)[C@H](CC[C@@H]4[C@@]5(C)Cc6c([nH]c7ccc(Cl)cc67)C(C)(C)[C@@H]5CC[C@]43C)[C@@H]12	2.5 (≈ 4.45 µM)	4.9 (≈ 8.72 µM)	2.7 (≈ 4.8 µM)	11.8 (≈ 20.9 µM)	2.44 (≈ 4.34 µM)	7.14 (≈ 12.7 µM)	9.61 (≈ 17.1 µM)	4.6 (≈ 8.18 µM)		2
C=C(C)[C@@H]1CC[C@]2(C(=O)O)CC[C@]3(C)[C@H](CC[C@@H]4[C@@]5(C)Cc6c([nH]c7ccccc67)C(C)(C)[C@@H]5CC[C@]43C)[C@@H]12	6.01 (≈ 11.4 µM)	8.86 (≈ 16.8 µM)	5.15 (≈ 9.76 µM)	10.3 (≈ 19.5 µM)	6.7 (≈ 12.7 µM)	7.6 (≈ 14.4 µM)	10 (≈ 19 µM)	6.9 (≈ 13.1 µM)		
C=C(C)[C@@H]1CC[C@]2(C(=O)NCC(=O)O)CC[C@]3(C)[C@H](CC[C@@H]4[C@@]5(C)Cc6c([nH]c7ccc(Cl)cc67)C(C)(C)[C@@H]5CC[C@]43C)[C@@H]12	6.66 (≈ 10.8 µM)	10.3 (≈ 16.7 µM)	10.4 (≈ 16.8 µM)	16.5 (≈ 26.6 µM)	10.7 (≈ 17.3 µM)	12.4 (≈ 20 µM)	> 20	11.2 (≈ 18.1 µM)		
C=C(C)[C@@H]1CC[C@]2(C(=O)O)CC[C@]3(C)[C@H](CC[C@@H]4[C@@]5(C)Cc6c([nH]c7cc(Cl)cc(Cl)c67)C(C)(C)[C@@H]5CC[C@]43C)[C@@H]12	> 20	> 20	> 20	> 20	> 20	5.5 (≈ 9.22 µM)	> 20	4.1 (≈ 6.87 µM)		
CC(C)[C@@H]1CC[C@]2(C(=O)O)CC[C@]3(C)[C@H](CC[C@@H]4[C@@]5(C)Cc6c(n(C)c7ccccc67)C(C)(C)[C@@H]5CC[C@]43C)[C@@H]12	> 20	> 20	> 20	14.1 (≈ 26 µM)	5.4 (≈ 9.93 µM)	6.5 (≈ 12 µM)	10.8 (≈ 20 µM)	> 20		
C=C(C)[C@@H]1CC[C@]2(C(=O)O)CC[C@]3(C)[C@H](CC[C@@H]4[C@@]5(C)Cc6c([nH]c7c(F)cccc67)C(C)(C)[C@@H]5CC[C@]43C)[C@@H]12		> 20	> 20	3.5 (≈ 6.41 µM)	3.3 (≈ 6.05 µM)	3 (≈ 5.5 µM)	8.7 (≈ 15.9 µM)	2.1 (≈ 3.85 µM)		
CC(C)[C@@H]1CC[C@]2(C(=O)O)CC[C@]3(C)[C@H](CC[C@@H]4[C@@]5(C)Cc6c([nH]c7ccc(F)cc67)C(C)(C)[C@@H]5CC[C@]43C)[C@@H]12	> 20	> 20	7.28 (≈ 13.3 µM)	> 20	8.4 (≈ 15.3 µM)	8.89 (≈ 16.2 µM)	14 (≈ 25.6 µM)	14.6 (≈ 26.6 µM)		
C=C(C)[C@@H]1CC[C@]2(C(=O)O)CC[C@]3(C)[C@H](CC[C@@H]4[C@@]5(C)Cc6c(n(C)c7ccccc67)C(C)(C)[C@@H]5CC[C@]43C)[C@@H]12	> 20	20 (≈ 36.9 µM)	> 20	19.5 (≈ 36 µM)	5.34 (≈ 9.86 µM)	6.9 (≈ 12.7 µM)	7.73 (≈ 14.3 µM)	15.1 (≈ 27.9 µM)		
C=C(C)[C@@H]1CC[C@]2(C(=O)O)CC[C@]3(C)[C@H](CC[C@@H]4[C@@]5(C)Cc6c([nH]c7ccc(F)cc67)C(C)(C)[C@@H]5CC[C@]43C)[C@@H]12	> 20	> 20	9.16 (≈ 16.8 µM)	> 20	17.4 (≈ 31.9 µM)	17.8 (≈ 32.6 µM)	10.9 (≈ 20.1 µM)	> 20		
C=C(C)[C@@H]1CC[C@]2(C(=O)O)CC[C@]3(C)[C@H](CC[C@@H]4[C@@]5(C)Cc6c([nH]c7ccc(OC)cc67)C(C)(C)[C@@H]5CC[C@]43C)[C@@H]12	5.8 (≈ 10.4 µM)	5.75 (≈ 10.3 µM)	8.4 (≈ 15.1 µM)	12.8 (≈ 22.9 µM)	6.4 (≈ 11.5 µM)	8.2 (≈ 14.7 µM)	> 20	7.5 (≈ 13.4 µM)		
C=C(C)[C@@H]1CC[C@]2(C(=O)O)CC[C@]3(C)[C@H](CC[C@@H]4[C@@]5(C)CC[C@H](O)C(C)(C)[C@@H]5CC[C@]43C)[C@@H]12 [BETULINIC ACID]	11.5 (≈ 25.2 µM)	> 20	13.3 (≈ 29 µM)	5.02 (≈ 11 µM)	10.3 (≈ 22.6 µM)	3 (≈ 6.57 µM)	3.25 (≈ 7.12 µM)	4.37 (≈ 9.57 µM)		
